Results: ChEMBL document CHEMBL4145531, “Synthesis of novel Chlorin e6-curcumin conjugates as photosensitizers for photodynamic therapy against pancreatic carcinoma” (Eur J Med Chem, 2018)
Activity calls are given as the source filed them. The calls are words filed in the database; no cut-off is given here.

Experiments:
PANC-1 [1] = experiment: Phototoxicity in human PANC1 cells assessed as reduction in cell viability preincubated for 3 hrs followed by 9 J/cm2 laser light irradiation and measured after 72 hrs by MTT assay; assay type: functional, cell-based; details: PANC-1, light or radiation study
Summary of the method: (§1)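 Cells were seeded at 5.0 x 10^3 per well and incubated overnight at 37 °C. AsPC-1 was in RPMI-1640 and MIA PaCa-2/PANC-1 in DMEM, with 10% FBS. Cells took up compound for 3h, then received 660 nm laser light (50 mW, 9 J/cm²).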

ASPC1 [2] = experiment: Phototoxicity in human AsPC1 cells assessed as induction of apoptosis by measuring upregulation of cleaved caspase-9 expression at 20 to 40 nM preincubated for 3 hrs followed by 9 J/cm2 laser light irradiation and measured after 24 hrs by Western blot analysis; assay type: functional, cell-based
Summary of the method: (§2)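 Cells in six-well plates were exposed to compound for 3h and irradiated at 660 nm (50 mW, 9 J/cm²), then incubated 24h. Lysis was on ice in modified RIPA buffer (pH 7.4) with protease inhibitors. After clearing at 10,000g for 10 min at 4 °C, proteins were separated by 10% SDS-PAGE, blotted and detected by ECL.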

[3] = Drug uptake in human AsPC1 cells at 5 uM after 24 hrs by FACS analysis relative to chlorin e6; assay type: ADME, cell-based; details: aspc1, 24 h
Summary of the method: (§3)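 AsPC-1 cells (2 x 10^5) were seeded and kept in the dark at 37 °C for 24h. They were then incubated with 5 µM compound for 30 min to 24h. Cells were harvested by trypsin, washed three times in PBS and resuspended in PBS. Uptake was read as mean fluorescence intensity by FACS.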

ASPC1 [4] = experiment: Phototoxicity in human AsPC1 cells assessed as induction of apoptosis by measuring early apoptotic cells at 40 nM preincubated for 3 hrs followed by 9 J/cm2 laser light irradiation and measured after 24 hrs by Annexin V-FITC/propidium iodide staining based flow cytometry (reference value: 7.05%); assay type: functional
ASPC1 [5] = experiment: Phototoxicity in human AsPC1 cells assessed as induction of apoptosis by measuring live cells at 40 nM preincubated for 3 hrs followed by 9 J/cm2 laser light irradiation and measured after 24 hrs by Annexin V-FITC/propidium iodide staining based flow cytometry (reference value: 91.51%); assay type: functional
MIA PaCa-2 = experiment: Potency index, ratio of chlorin e6 IC50 to compound IC50 for phototoxicity in human MIAPaCa2 cells; assay type: functional
[6] = Dark toxicity in human PANC1 cells assessed as reduction in cell viability after 72 hrs by MTT assay; assay type: cell-based, PANC-1
Summary of the method: (§4)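 AsPC-1 cells were grown in RPMI-1640, and MIA PaCa-2 and PANC-1 in DMEM, each with 10% FBS and 1% penicillin/streptomycin. 5.0 x 10^3 cells were seeded and left overnight at 37 °C. They were exposed to 0-300 µM compound for 3h without laser irradiation, then held 72h in the dark at 37 °C, 5% CO₂. Viability was read by MTT.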

PANC-1 [7] = experiment: Potency index, ratio of chlorin e6 IC50 to compound IC50 for phototoxicity in human PANC1 cells; assay type: functional
ASPC1 [8] = experiment: Phototoxicity in human AsPC1 cells assessed as induction of apoptosis by measuring live cells at 60 nM preincubated for 3 hrs followed by 9 J/cm2 laser light irradiation and measured after 24 hrs by Annexin V-FITC/propidium iodide staining based flow cytometry (reference value: 91.51%); assay type: functional
[9] = Induction of singlet oxygen production in DMSO assessed as DPBF absorption intensity (reference value: 100%); assay type: functional
Summary of the method: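 DPBF (50 µM in DMSO) was mixed with 1 µM photosensitizer in the dark. Samples were irradiated at 660 nm, 50 mW, 2 J/cm² for 40 s. Singlet oxygen was read as the decay of normalized DPBF absorbance at 418 nm relative to a DPBF-only control.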

ASPC1 [10] = experiment: Phototoxicity in human AsPC1 cells assessed as induction of apoptosis by measuring necrotic cells at 20 nM preincubated for 3 hrs followed by 9 J/cm2 laser light irradiation and measured after 24 hrs by Annexin V-FITC/propidium iodide staining based flow cytometry (reference value: 1.03%); assay type: functional
[11] = Dark toxicity in human AsPC1 cells assessed as reduction in cell viability after 72 hrs by MTT assay; assay type: cell-based; summary of the method: as §4
[12] = Drug uptake in human AsPC1 cells at 5 uM by FACS analysis; assay type: ADME, cell-based; details: aspc1, 5 µM, TDE = time-dependent effect; summary of the method: as §3
ASPC1 [13] = experiment: Phototoxicity in human AsPC1 cells assessed as induction of apoptosis by measuring downregulation of Bcl2 expression at 20 to 40 nM preincubated for 3 hrs followed by 9 J/cm2 laser light irradiation and measured after 24 hrs by Western blot analysis; assay type: functional, cell-based; summary of the method: as §2
[14] = Drug uptake in human AsPC1 cells at 5 uM up to 0.5 to 24 hrs by FACS analysis; assay type: ADME, cell-based; details: aspc1, 5 µM; summary of the method: as §3
ASPC1 [15] = experiment: Phototoxicity in human AsPC1 cells assessed as induction of apoptosis by measuring late apoptotic cells at 20 nM preincubated for 3 hrs followed by 9 J/cm2 laser light irradiation and measured after 24 hrs by Annexin V-FITC/propidium iodide staining based flow cytometry (reference value: 0.41%); assay type: functional
[16] = Selectivity index, ratio of IC50 for dark toxicity in human PANC1 cells to IC50 for phototoxicity in human PANC1 cells; assay type: cell-based, PANC-1; details: read-out: Ratio IC50
Summary of the method: (§5)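 The ratio is the dark-toxicity IC50 over the phototoxicity IC50 in the same cell line, both from 72h MTT. The dark arm received no light. The photo arm was irradiated at 660 nm, 50 mW, 9 J/cm² after 3h compound exposure.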

ASPC1 [17] = experiment: Phototoxicity in human AsPC1 cells assessed as induction of apoptosis by measuring late apoptotic cells at 60 nM preincubated for 3 hrs followed by 9 J/cm2 laser light irradiation and measured after 24 hrs by Annexin V-FITC/propidium iodide staining based flow cytometry (reference value: 0.41%); assay type: functional
ASPC1 [18] = experiment: Phototoxicity in human AsPC1 cells assessed as reduction in cell viability preincubated for 3 hrs followed by 9 J/cm2 laser light irradiation and measured after 72 hrs by MTT assay; assay type: functional, cell-based; details: ASPC1, light or radiation study; summary of the method: as §1
ASPC1 [19] = experiment: Phototoxicity in human AsPC1 cells assessed as induction of apoptosis by measuring necrotic cells at 60 nM preincubated for 3 hrs followed by 9 J/cm2 laser light irradiation and measured after 24 hrs by Annexin V-FITC/propidium iodide staining based flow cytometry (reference value: 1.03%); assay type: functional
ASPC1 [20] = experiment: Phototoxicity in human AsPC1 cells assessed as induction of apoptosis by measuring necrotic cells at 40 nM preincubated for 3 hrs followed by 9 J/cm2 laser light irradiation and measured after 24 hrs by Annexin V-FITC/propidium iodide staining based flow cytometry (reference value: 1.03%); assay type: functional
[21] = Drug uptake in human AsPC1 cells at 5 uM after 3 hrs by FACS analysis relative to chlorin e6; assay type: ADME, cell-based; details: aspc1, 3 h; summary of the method: as §3
[22] = Selectivity index, ratio of IC50 for dark toxicity in human MIAPaCa2 cells to IC50 for phototoxicity in human MIAPaCa2 cells; assay type: cell-based, MIA PaCa-2; details: read-out: Ratio IC50; summary of the method: as §5
[23] = Solubility of the compound in 2% DMSO/98% de-ionized water at 8.2 uM; assay type: physicochemical; details: buffer
ASPC1 [24] = experiment: Phototoxicity in human AsPC1 cells assessed as induction of apoptosis by measuring upregulation of Bax expression at 20 to 40 nM preincubated for 3 hrs followed by 9 J/cm2 laser light irradiation and measured after 24 hrs by Western blot analysis; assay type: functional, cell-based; summary of the method: as §2

C=Cc1c(C)c2cc3nc(c(CC(=O)OC)c4[nH]c(cc5nc(cc1[nH]2)C(C)=C5CC)c(C)c4C(=O)NCCOCCOCCNC(=O)CCCC(=O)Oc1ccc(/C=C/C(=O)CC(=O)/C=C/c2ccc(O)c(OC)c2)cc1OC)C(CCC(=O)OC)C3C (stereo not given)
IC50 (PANC-1 [1]): 40 nM
Activity (ASPC1 [2]): Active
fold change (FC) [3]: 29
Activity (ASPC1 [4]): 16.27%
Activity (ASPC1 [5]): 70.74%
Ratio IC50 (MIA PaCa-2): 452
IC50 at 72 h [6]: > 300000 nM
Ratio IC50 (PANC-1 [7]): 247
Activity (ASPC1 [8]): 51.45%
Activity [9]: 12.1%
Activity (ASPC1 [10]): 1.43%
IC50 at 72 h [11]: 186000 nM
Drug uptake [12]: Tde
Activity (ASPC1 [13]): Active
Drug uptake [14]: Active
Activity (ASPC1 [15]): 6.1%
selectivity ratio [16]: > 7500
Activity (ASPC1 [17]): 15.65%
IC50 (ASPC1 [18]): 40 nM
Activity (ASPC1 [19]): 8.08%
Activity (ASPC1 [20]): 2.22%
fold change (FC) [21]: 47
selectivity ratio [22]: 2370
solubility [23]: Soluble
Activity (ASPC1 [24]): Active
